E-selectin induc = E-selectin induction in HUVECs, primary screen, imaging, HUVEC, immunofluorescence imaging, single point. 260,000 compounds, 0.37% hits. P16581. AID 686992, 2013. activation, % at 7.58 µM. normalized: neutral wells 0, TNF-alpha wells 100;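 active = mean E-selectin-positive cell signal at least 10% of the positive control, reached in at least 60% of replicates, without over 20% cell loss; inconclusive = no rule given, readout overlaps actives, possibly toxicity-flagged; inactive = the rest, including those meeting only one limit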
Target sequence (P16581 whole entry, looked up): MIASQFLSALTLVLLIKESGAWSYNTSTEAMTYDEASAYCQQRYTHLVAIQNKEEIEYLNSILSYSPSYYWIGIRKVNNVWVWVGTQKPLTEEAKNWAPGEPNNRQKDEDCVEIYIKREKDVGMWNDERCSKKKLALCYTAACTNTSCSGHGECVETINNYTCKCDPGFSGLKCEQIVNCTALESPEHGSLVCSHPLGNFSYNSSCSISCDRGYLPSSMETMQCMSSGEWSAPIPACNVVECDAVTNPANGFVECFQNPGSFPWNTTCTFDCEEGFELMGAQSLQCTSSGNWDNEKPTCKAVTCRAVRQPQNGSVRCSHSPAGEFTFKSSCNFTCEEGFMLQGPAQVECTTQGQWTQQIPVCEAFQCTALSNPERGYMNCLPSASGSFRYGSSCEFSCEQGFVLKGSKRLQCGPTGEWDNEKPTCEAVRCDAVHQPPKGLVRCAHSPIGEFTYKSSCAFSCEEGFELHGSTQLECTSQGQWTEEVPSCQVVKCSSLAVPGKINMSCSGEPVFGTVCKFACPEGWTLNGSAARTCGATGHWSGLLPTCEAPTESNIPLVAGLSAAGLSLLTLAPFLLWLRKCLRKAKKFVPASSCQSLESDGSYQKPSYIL
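assay system = HUVEC, human umbilical vein endothelial cells | input = 3,000 HUVEC seeded per well | medium = EGM-2 growth medium on 0.1% gelatin-coated wells | dosing = one compound dose added by pin transfer | signal = immunofluorescence imaging | read-out basis = % PE-positive cells | control set = TNF-alpha, DMSO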
DENV2 CPE rescue = inhibitors of DENV2 cytopathic effect, primary screen, cell-based, plate reader, single concentration; DENV2-infected cells, cytopathic effect rescue; CPE inhibition, % at 9.99 µM; 350,000 compounds, 1.7% hits; in the data active = CPE inhibition above about 20%, passing the limit was not always enough; inconclusive = no clear call, values can overlap the other calls; tested in BHK-21 cells;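 note: 0% = median of neutral control wells and 100% = median of positive control wells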
SIRT5 inh = SIRT5 desuccinylase inhibitors, primary screen, biochemical, fluorescence imaging, single point, set 5; NAD-dependent protein deacylase sirtuin-5, mitochondrial (Homo sapiens), Q9NXA8; Purified SirT5, succinyl-peptide AMC, trypsin-coupled fluorescence; inhibition, % at 15 µM; 330,000 compounds, 1.1% hits; in the data active = inhibition above about 15%; inconclusive = no clear call, values can overlap the other calls
* marks the source's active call; other numbers are inactive results; ? = inconclusive; · = no result given; ! = not confirmed by another sample. Shown are actives, neighbours in structure and some others; about 2.8% of the full set was active somewhere.

SMILES | E-selectin induc | DENV2 CPE rescue | SIRT5 inh
COCCn1c(=O)[nH]c(=O)c2c1nc(-c1ccc(-c3ccc(Cl)cc3[N+](=O)[O-])o1)n2Cc1ccccc1 | · | 0 | 2
O=C(Nc1ccccc1)N1C[C@@H]2[C@H](c3ccccc31)[C@@H](CO)N2Cc1ccc(F)cc1 | 0 | ? | 0
CC(C)CC#Cc1ccc2c(c1)O[C@@H](CN(C)C(=O)C1CCCCC1)[C@@H](C)CN([C@@H](C)CO)S2(=O)=O | -1 | -4 | 1
CCOC(=O)[C@H]1[C@H]2COc3ccc(C)cc3[C@@H]2N2C(=O)c3ccc(Cl)cc3NC(=O)[C@@]12C | 0 | -4 | ·
COc1ccc(NC(=O)COc2ccc3c(c2)OCO3)cc1 | 0 | -5 | -2
C/C(=N\NC(=O)CN1CCN(S(=O)(=O)c2ccc(C)cc2)CC1)c1ccc(O)cc1 | 0 | · | 15*
COc1ccc(S(=O)(=O)N(C)C[C@@H]2OCCCC[C@@H](C)Oc3ccc(NC(=O)Nc4ccc(F)cc4)cc3C(=O)N([C@H](C)CO)C[C@@H]2C)cc1 | 0 | -3 | 13
C/C=C/c1ccc([C@H]2[C@@H](CO)N(CC3CCCC3)C23CN(C(=O)CC)C3)cc1 | 0 | 29* | 6
CC(C)NC(=O)N(C)C[C@@H]1OCCCC[C@H](C)Oc2ccc(NC(=O)Nc3ccc(F)cc3)cc2C(=O)N([C@@H](C)CO)C[C@H]1C | 1 | 39* | -1
O=C(Nc1ccccc1N1CCOCC1)C1=NN(c2ccccc2)C(=O)CC1 | · | 69* | 2
CC(C)(C)C(=O)Nc1sc2c(c1C#N)CCC2 | · | -1 | -1
Cc1ccc2nc(-c3ccccc3)c(Cc3cccc(Cl)c3)n2c1 | · | 4 | 22*
Cc1ccc(N=Cc2ccc(N(C)C)cc2)cc1C | 0 | 1 | 1
COc1cc(/C=C2/C(C)=C(C#N)c3nc(N)c(C#N)c(C)c32)ccc1OCC(=O)O | 1 | -3 | 9
CN1c2ccc(-c3cccc(C#N)c3)cc2[C@@H]2[C@@H](CCN2S(=O)(=O)c2ccccc2)[C@@H]1CO | 0 | 10 | 0
COc1ccc(CN(C)C[C@H]2Oc3ccc(NC(=O)NC4CCCCC4)cc3C(=O)N([C@@H](C)CO)C[C@H]2C)cc1 | · | -6 | -7
Cc1ccccc1-c1ccc(C2[C@@H]3CN(S(=O)(=O)c4cn(C)cn4)C[C@H]2N3)cc1 (some centres undefined) | 0 | ? | -1
COc1ccccc1/C=N/NC(=O)c1ccccc1Cl | · | 5 | -1
C/C(=N\Nc1ccc(Cl)c(C(=O)O)c1)c1cccs1 | · | 8 | 5
COc1cccc(S(=O)(=O)N(C)C[C@@H]2OCc3cnnn3CCCC(=O)N([C@@H](C)CO)C[C@@H]2C)c1 | 0 | 20*! | 2
C[C@H](CO)N1C[C@H](C)[C@@H](CN(C)Cc2cncnc2)Oc2cc(C#C[C@@H](C)O)ccc2S1(=O)=O | 1 | -4 | ·
Cc1c(C)c2cc(Cl)c(OCC(=O)NCCCN3CCCC3=O)cc2oc1=O | · | 44* | ·
C[C@H]1CN([C@@H](C)CO)C(=O)c2cc(NC(=O)Cn3cnnn3)ccc2O[C@H]1CN(C)Cc1ccc(Cl)c(Cl)c1 | · | -2 | ·
CC(C)(O)C#Cc1ccc([C@H]2[C@H](CO)N3CCCCN(C(=O)c4ccc(F)cc4)C[C@@H]23)cc1 | 0 | 21* | 4
O=C(Nc1cc(F)ccc1F)N[C@@H]1CC[C@H](CCNC(=O)c2cnccn2)O[C@H]1CO | 0 | 32* | 4
SMILES | E-selectin induc | DENV2 CPE rescue | SIRT5 inh
C[C@H](CO)N1C[C@H](C)[C@H](CN(C)S(=O)(=O)c2ccc(Cl)cc2)Oc2ccc(NS(=O)(=O)c3ccc(Cl)cc3)cc2CC1=O | 1 | 13 | 5
CC(C)(C)C(=O)Nc1sc2c(c1C(=O)Nc1ccccn1)CCCC2 | 0 | -3 | 18*
CCCC(=O)Nc1ccc2c(c1)C(=O)N(C)C[C@H](OC)[C@@H](C)CN(Cc1cccc(F)c1)[C@H](C)CO2 | 0 | 0 | 4
COc1ccc(-c2cc(=O)c3c(OC)c(OC)c(OC)c(OC)c3o2)cc1OC | 0 | -3 | 2
CC(C)NC(=O)Nc1ccc2c(c1)CC(=O)N([C@@H](C)CO)C[C@H](C)[C@@H](CN(C)C(=O)Nc1ccc(C(F)(F)F)cc1)O2 | 1 | 12 | -4
O=C(c1ccc(F)cc1)N1CC(=O)N2[C@H](C1)[C@H](c1ccc(C#CCC3CCCC3)cc1)[C@@H]2CO | 0 | -4 | 19*
C[C@@H]1CN([C@H](C)CO)C(=O)Cc2cc(NS(C)(=O)=O)ccc2O[C@@H]1CN(C)Cc1ccncc1 | 7 | ? | -3
COc1ccc(OC)c2cc3ccccc3cc12 | 0 | -3 | ·
CCCC#Cc1ccc([C@@H]2[C@@H](CO)N3C(=O)CN(C(=O)Nc4ccc(F)cc4)C[C@H]23)cc1 | 1 | 36* | -1
CCCNC(=O)C[C@@H]1C[C@H]2c3cc(NC(=O)Nc4ccccc4)ccc3O[C@H]2[C@@H](CO)O1 | 0 | 4 | ·
CCCN(C)C[C@@H]1OCCCC[C@@H](C)Oc2ccc(NS(=O)(=O)c3ccc(F)cc3)cc2C(=O)N([C@H](C)CO)C[C@@H]1C | 1 | ? | 1
CCN(Cc1ccc(OC)c(COC)c1)CC1CCCN(CCc2cccc(OC)c2)C1 (centres undefined) | · | 25* | ·
O=C(NCC1CCCCC1)[C@H]1[C@H](CO)[C@H]2Cn3c(cccc3=O)[C@H]2N1Cc1ccccn1 | 0 | 1 | 0
C[C@@H]1CCCCO[C@H](CN(C)S(=O)(=O)c2ccc(Cl)cc2)[C@@H](C)CN([C@@H](C)CO)C(=O)c2cc(NC(=O)Nc3ccc(F)cc3)ccc2O1 | · | 23* | 2
O=C(Nc1cc(F)ccc1F)N[C@H]1CC[C@@H](CCNC(=O)c2cnccn2)O[C@@H]1CO | -1 | -7 | 1
COCc1cn(CC[C@H]2CC[C@@H](NC(=O)Nc3ccc(F)cc3)[C@@H](CO)O2)nn1 | 2 | ? | 5
COc1ccc(-c2sc(Nc3ccccc3)n[n+]2-c2ccc(F)cc2)c(OC)c1OC | · | 136* | -7
O=C(C1CC1)N1[C@@H](CO)[C@@H]2c3ccccc3NC[C@@H]21 | 0 | 95* | -3
O=[N+]([O-])c1ccc(O)c(/C=N/n2c(CO)nc3ccccc32)c1 | · | 7 | 12
Cc1ccc(Nc2nc(-c3sc(N)nc3C)cs2)cc1 | 7 | 47* | -1
CCCNC(=O)c1ccc2c(c1)CCN2S(C)(=O)=O | · | -4 | -4

Source: PubChem BioAssay (Broad Institute)
